Results from different studies.
Each line is one published result; the experiments were not run side by side.
Observed: binding
SULT2A1: Sulfotransferase 2A1 (SULT2A1, Homo sapiens, UniProt Q06520)
Pah: Phenylalanine-4-hydroxylase (Pah, Rattus norvegicus, UniProt P04176)
VHL: von Hippel-Lindau disease tumor suppressor (VHL, Homo sapiens, UniProt P40337)

| SMILES | target | method | pH | notes | Kd [µM] |
| --- | --- | --- | --- | --- | --- |
| C[C@]12CC[C@H](O)CC1=CC[C@@H]1[C@@H]2CC[C@]2(C)C(=O)CC[C@@H]12 | SULT2A1 | fluorescence |  |  | 0.29 |
| CC1(C)Cc2c(-c3ccccc3)c(-c3ccc(Cl)cc3)c(CC(=O)NCC(=O)O)n2C1 | Prostaglandin E synthase (PTGES, Homo sapiens, UniProt O14684) | ITC |  |  | 2.1 |
| Nc1ncnc2c1ncn2[C@@H]1O[C@H](COP(=O)(O)OS(=O)(=O)O)[C@@H](OP(=O)(O)O)[C@H]1O | SULT2A1 | fluorescence |  |  | 0.25 |
| Cc1cc(Nc2cc3ncccc3c(N[C@@H]3C[C@H]4CC[C@@H](C3)N4CCC#N)n2)n[nH]1 | Serine/threonine-protein kinase DCLK1 (DCLK1, Homo sapiens, UniProt O15075) | competition with immobilised ligand |  |  | 0.89 |
| C=C(C)[C@@H]1CC[C@]2(C)CC[C@]3(C)[C@H](CC[C@@H]4[C@@]5(C)CC[C@H](O)C(C)(C)[C@@H]5CC[C@]43C)[C@@H]12 | GTPase KRas (KRAS, Homo sapiens, UniProt P01116) | ITC |  |  | 0.33 |
| N[C@@H](Cc1ccccc1)C(=O)O | Pah | fluorescence | pH 7.5 |  | 54 |
| Cc1ncsc1-c1ccc(CNC(=O)[C@@H]2C[C@H](O)CN2C(=O)[C@@H](NC(=O)C2(F)CC2)C(C)(C)C)c(OCCOc2ccc(CN3CCN(c4cc(-c5ccccc5O)nnc4N)CC3)cc2)c1 | VHL | SPR |  |  | > 10 |
| CCCC[C@H](N)C(=O)O | Pah | fluorescence | pH 7.5 |  | 17000 |
| O=C(O)c1cccc(NC(=S)NC(=O)c2ccc3ccccc3c2)c1 | Stromal cell-derived factor 1 (CXCL12, Homo sapiens, UniProt P48061) | NMR |  |  | 64 |
| Cc1cnc(-c2ccc(-c3ccc(NC(=O)Nc4c(F)cc(F)cc4F)cc3F)c3c2C(=O)NC3)[nH]1 | Serine/threonine-protein kinase 24 (STK24, Homo sapiens, UniProt Q9Y6E0) | competition with immobilised ligand |  |  | 0.024 |
| COCCOc1cc(-c2scnc2C)ccc1CNC(=O)[C@@H]1C[C@@H](O)CN1C(=O)[C@@H](NC(=O)C1(F)CC1)C(C)(C)C | VHL | SPR |  |  | 0.062 |
| CC(C)[C@H](N)c1nc2cc(-c3ccncc3F)sc2c(=O)[nH]1 | Cell division cycle 7-related protein kinase (CDC7, Homo sapiens, UniProt O00311) | MST |  |  | 0.00032 |
| Nc1ncnc2c1ncn2[C@@H]1O[C@H](CSCC[C@H](N)C(=O)O)[C@@H](O)[C@H]1O | mdh (Escherichia coli, UniProt P61889, del14-14/del9-10/V5N) | ITC |  |  | 13.3 |
| Cc1ncsc1-c1ccc(CNC(=O)[C@@H]2C[C@@H](O)CN2C(=O)[C@@H](NC(=O)C2(F)CC2)C(C)(C)C)c(OCCOCCOCCN2CCN(c3cc(-c4ccccc4O)nnc3N)CC2)c1 | VHL | SPR |  |  | 0.098 |
| Cc1cc2nc3c(=O)[nH]c(=O)nc-3n(C[C@H](O)[C@H](O)[C@H](O)COP(=O)(O)OP(=O)(O)OC[C@H]3O[C@@H](n4cnc5c(N)ncnc54)[C@H](O)[C@@H]3O)c2cc1C | Nuclear receptor coactivator 3 (Homo sapiens, UniProt Q9Y6Q9) |  |  | lysate | 0.015 |
